Data reported in ChEMBL document CHEMBL4177600, “Identification of novel PI3K inhibitors through a scaffold hopping strategy” (Bioorg Med Chem Lett, 2017).
In brackets after ≈: the same amount, converted by molar mass. One block for each molecule: values may come before it.

Assays:
[1] = Half-life in BALB-C mouse at 10 mg/kg, po by LC-MS/MS analysis; assay type: ADME, organism-based; settings: in vivo
Procedure, shortened: (§1)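 BALB-C mice dosed IV (10% NMP/50% PEG300/40% saline) or PO (10% NMP/90% PEG300). Plasma sampled at 6 (IV) or 8 (PO) time points; compound measured by LC/MS/MS. Parameters from bicompartmental model fit; each value is the mean of 3 independent samples.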

[2] = target: Phosphatidylinositol 4,5-bisphosphate 3-kinase catalytic subunit gamma isoform (Homo sapiens, UniProt P48736); assay: Inhibition of recombinant full-length human N-terminal His6-tagged p110gamma expressed in baculovirus infected Sf21 insect cells using PIP2 as substrate by HTRF assay; settings: read-out: Ki(app)
Phosphatidylinositol 4,5-bisphosphate 3-kinase catalytic subunit gamma isoform, sequence (P48736 whole entry, canonical isoform): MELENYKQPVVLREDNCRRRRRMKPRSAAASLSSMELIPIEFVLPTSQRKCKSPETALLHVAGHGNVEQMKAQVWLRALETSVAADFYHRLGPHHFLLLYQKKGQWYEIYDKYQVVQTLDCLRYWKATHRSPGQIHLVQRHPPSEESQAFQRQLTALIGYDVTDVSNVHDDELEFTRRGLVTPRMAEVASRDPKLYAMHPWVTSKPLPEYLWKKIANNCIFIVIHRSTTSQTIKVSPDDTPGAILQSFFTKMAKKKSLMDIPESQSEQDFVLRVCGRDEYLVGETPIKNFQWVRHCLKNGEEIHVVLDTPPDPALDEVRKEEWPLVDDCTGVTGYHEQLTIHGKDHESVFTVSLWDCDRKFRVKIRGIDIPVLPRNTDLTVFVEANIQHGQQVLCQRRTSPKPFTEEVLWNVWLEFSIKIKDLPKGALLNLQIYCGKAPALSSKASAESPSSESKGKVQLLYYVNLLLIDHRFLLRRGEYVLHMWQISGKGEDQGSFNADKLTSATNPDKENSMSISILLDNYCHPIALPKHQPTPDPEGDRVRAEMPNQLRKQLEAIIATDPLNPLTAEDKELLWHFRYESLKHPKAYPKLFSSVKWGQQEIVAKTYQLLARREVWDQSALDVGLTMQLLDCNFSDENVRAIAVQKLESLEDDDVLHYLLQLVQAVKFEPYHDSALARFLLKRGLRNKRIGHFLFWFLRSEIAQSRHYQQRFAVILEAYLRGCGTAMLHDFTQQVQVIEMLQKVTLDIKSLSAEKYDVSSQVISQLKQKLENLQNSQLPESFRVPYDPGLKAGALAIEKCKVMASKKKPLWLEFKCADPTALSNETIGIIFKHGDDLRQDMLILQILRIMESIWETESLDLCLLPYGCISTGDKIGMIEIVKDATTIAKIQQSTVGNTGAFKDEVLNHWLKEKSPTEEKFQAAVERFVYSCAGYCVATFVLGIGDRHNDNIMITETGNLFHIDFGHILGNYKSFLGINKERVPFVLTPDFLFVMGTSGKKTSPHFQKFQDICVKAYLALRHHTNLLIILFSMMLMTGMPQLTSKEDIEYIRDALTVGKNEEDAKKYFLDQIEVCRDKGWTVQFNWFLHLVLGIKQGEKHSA

[3] = AUC (infinity) in BALB-C mouse at 10 mg/kg, po by LC-MS/MS analysis; assay type: ADME, organism-based; set-up: dose 10 mg/kg, time infinity, route oral; settings: in vivo; procedure, shortened: as §1
Mus musculus [4] = assay: Time at which plasma concentration stays above cellular EC50 for inhibition of AKT phosphorylation in BALB-C mouse at 10 mg/kg, po measured up to 24 hrs by LC-MS/MS analysis; assay type: organism-based; settings: in vivo
Procedure, shortened: (§2)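 BALB-C mice dosed IV in 10% NMP/50% PEG300/40% saline or PO in 10% NMP/90% PEG300. Plasma sampled at 6 (IV) or 8 (PO) time points and quantified by LC/MS/MS. Parameters come from a bicompartmental model fit; values are means of 3 independent samples. Plasma levels were compared with AKT-P EC50 from U2OS cells converted to ng/ml.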

[5] = Clearance in BALB-C mouse at 5 mg/kg, iv by LC-MS/MS analysis; assay type: ADME, organism-based; settings: in vivo
Procedure, shortened: (§3)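 Mice (BALB-C) given IV dose in 10% NMP/50% PEG300/40% saline; plasma sampled at 6 times, levels by LC/MS/MS.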

[6] = Volume of distribution in BALB-C mouse at 5 mg/kg, iv by LC-MS/MS analysis; assay type: ADME, organism-based; settings: in vivo; procedure, shortened: as §2
[7] = Cmax in BALB-C mouse at 10 mg/kg, po by LC-MS/MS analysis; assay type: ADME, organism-based; set-up: dose 10 mg/kg, route oral; settings: in vivo; procedure, shortened: as §1
PI3K p110 beta/p85 alpha = PI3K p110 beta/p85 alpha (Homo sapiens, UniProt P42338); assay: Inhibition of p110beta/85alpha (unknown origin) using PIP2 as substrate by HTRF assay; assay type: protein-complex assay; settings: read-out: Ki(app)
CYP2C19 = CYP2C19 (Homo sapiens, UniProt P33261); assay: Inhibition of CYP2C19 (unknown origin) at 10 uM relative to control; assay type: ADME
CYP2C19, sequence (P33261 whole entry): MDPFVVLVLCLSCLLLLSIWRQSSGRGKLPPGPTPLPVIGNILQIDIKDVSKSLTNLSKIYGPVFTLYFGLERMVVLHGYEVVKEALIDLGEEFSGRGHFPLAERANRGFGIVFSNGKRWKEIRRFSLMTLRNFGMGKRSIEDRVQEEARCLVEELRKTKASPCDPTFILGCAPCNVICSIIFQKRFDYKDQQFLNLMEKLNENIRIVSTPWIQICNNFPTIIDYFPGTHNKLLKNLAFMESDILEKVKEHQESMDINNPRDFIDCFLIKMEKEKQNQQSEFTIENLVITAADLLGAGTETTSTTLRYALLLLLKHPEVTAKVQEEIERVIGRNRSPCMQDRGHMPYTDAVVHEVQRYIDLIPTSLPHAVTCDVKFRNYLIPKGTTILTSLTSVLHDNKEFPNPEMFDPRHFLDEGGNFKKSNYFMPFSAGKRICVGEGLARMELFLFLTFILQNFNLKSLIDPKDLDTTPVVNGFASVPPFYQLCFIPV
Procedure, shortened: (§4)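 CYP1A2, 2C9, 2C19, 2D6 and 3A4 inhibition measured at 10 µM test compound in duplicate; percent inhibition reported.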

CYP2C9 = CYP2C9 (Homo sapiens, UniProt P11712); assay: Inhibition of CYP2C9 (unknown origin) at 10 uM relative to control; assay type: ADME; procedure, shortened: as §4
CYP2C9, sequence (P11712 whole entry): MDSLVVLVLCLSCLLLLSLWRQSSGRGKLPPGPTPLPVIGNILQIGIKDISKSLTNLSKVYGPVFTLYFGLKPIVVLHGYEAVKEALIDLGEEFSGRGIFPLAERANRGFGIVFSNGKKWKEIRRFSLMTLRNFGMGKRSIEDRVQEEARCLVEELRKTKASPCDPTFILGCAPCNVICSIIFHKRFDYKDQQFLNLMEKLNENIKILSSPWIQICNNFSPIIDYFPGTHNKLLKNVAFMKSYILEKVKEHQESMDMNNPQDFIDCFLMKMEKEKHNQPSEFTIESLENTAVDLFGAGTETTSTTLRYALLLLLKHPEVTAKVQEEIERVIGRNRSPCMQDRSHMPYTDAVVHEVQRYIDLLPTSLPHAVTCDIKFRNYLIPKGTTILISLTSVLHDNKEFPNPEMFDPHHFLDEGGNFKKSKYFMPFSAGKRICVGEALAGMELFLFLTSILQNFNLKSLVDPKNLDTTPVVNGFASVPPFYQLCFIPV

[8] = Permeability of the compound at 300 uL after 5 hrs by PAMPA; assay type: ADME; settings: read-out: permeability
Procedure, shortened: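 Pre-coated PAMPA plates with a tri-layer phospholipid membrane. Donor held compound in PBS at the highest concentration soluble in PBS; acceptor was PBS. Incubated 5 h at room temperature, with propranolol and sorafenib (10 µM) as high and low permeability controls. Donor and acceptor concentrations measured by LC-MS/MS; Pe (10^-6 cm/s) calculated from acceptor/equilibrium concentrations, 0.3 cm² area and well volumes.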

Mus musculus [9] = assay: Clearance in BALB-C mouse at 5 mg/kg, iv by LC-MS/MS analysis relative to hepatic blood flow; assay type: ADME, organism-based; settings: in vivo
CYP1A2 = target: T1, CYP1A2 (Homo sapiens, UniProt P05177); assay: Inhibition of CYP1A2 (unknown origin) at 10 uM relative to control; assay type: ADME; procedure, shortened: as §4
T1 sequence (P05177 whole entry): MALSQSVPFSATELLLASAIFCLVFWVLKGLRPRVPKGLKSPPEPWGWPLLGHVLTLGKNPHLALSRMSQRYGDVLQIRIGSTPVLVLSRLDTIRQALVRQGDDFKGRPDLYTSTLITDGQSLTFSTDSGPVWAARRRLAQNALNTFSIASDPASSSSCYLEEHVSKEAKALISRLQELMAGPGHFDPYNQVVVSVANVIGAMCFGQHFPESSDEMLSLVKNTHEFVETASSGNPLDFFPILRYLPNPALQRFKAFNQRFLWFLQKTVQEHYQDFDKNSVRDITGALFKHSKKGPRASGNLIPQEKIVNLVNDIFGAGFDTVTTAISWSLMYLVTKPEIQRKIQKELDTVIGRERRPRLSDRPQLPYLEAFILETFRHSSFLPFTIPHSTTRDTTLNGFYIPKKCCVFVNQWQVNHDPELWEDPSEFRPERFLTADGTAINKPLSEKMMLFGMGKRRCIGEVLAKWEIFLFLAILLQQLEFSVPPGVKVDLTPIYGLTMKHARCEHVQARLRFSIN

[10] = target: Serine/threonine-protein kinase mTOR (Homo sapiens, UniProt P42345); assay: Inhibition of recombinant human GST-tagged mTOR catalytic domain (1360 to 2549 residues) expressed in baculovirus expression system by AlexaFluor647-labeled kinase tracer 314 based LanthaScreen assay
[11] = target: Voltage-gated inwardly rectifying potassium channel KCNH2 (Homo sapiens, UniProt Q12809); assay: Inhibition of human ERG by Tracer Red dye based fluorescence polarization assay
Voltage-gated inwardly rectifying potassium channel KCNH2, sequence (Q12809 whole entry): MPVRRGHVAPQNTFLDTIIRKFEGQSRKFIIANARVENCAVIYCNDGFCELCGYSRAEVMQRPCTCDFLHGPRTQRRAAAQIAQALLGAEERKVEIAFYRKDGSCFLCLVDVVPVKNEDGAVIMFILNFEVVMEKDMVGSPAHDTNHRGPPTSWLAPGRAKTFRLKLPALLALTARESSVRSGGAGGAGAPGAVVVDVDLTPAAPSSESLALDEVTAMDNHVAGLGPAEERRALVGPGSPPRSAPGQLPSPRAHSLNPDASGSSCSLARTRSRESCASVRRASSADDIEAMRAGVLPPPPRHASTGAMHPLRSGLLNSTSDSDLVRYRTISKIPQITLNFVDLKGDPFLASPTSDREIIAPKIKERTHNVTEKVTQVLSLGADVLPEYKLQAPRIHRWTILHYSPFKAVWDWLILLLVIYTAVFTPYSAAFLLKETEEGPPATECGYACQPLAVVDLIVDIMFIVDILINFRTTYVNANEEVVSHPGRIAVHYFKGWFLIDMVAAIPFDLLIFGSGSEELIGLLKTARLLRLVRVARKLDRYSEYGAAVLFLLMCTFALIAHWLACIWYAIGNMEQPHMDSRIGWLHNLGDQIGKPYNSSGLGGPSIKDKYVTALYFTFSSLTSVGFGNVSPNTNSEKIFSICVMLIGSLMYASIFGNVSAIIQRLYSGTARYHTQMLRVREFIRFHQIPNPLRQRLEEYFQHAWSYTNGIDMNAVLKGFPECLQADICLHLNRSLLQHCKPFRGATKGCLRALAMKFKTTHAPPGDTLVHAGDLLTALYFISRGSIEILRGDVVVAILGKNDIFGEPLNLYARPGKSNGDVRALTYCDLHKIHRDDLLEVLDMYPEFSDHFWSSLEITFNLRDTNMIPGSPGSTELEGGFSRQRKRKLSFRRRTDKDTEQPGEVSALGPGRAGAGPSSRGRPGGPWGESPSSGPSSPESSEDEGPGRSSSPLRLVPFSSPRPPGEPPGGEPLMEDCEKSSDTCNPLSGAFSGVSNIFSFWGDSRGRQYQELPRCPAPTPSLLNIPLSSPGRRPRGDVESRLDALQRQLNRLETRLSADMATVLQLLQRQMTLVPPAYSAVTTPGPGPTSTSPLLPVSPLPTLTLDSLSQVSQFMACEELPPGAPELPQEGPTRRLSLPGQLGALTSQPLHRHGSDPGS
Procedure, shortened: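 hERG binding measured with Predictor hERG kit per kit instructions, read by fluorescence polarization.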

[12] = Half-life in BALB-C mouse at 5 mg/kg, iv by LC-MS/MS analysis; assay type: ADME, organism-based; settings: in vivo; procedure, shortened: as §1
[13] = Tmax in BALB-C mouse at 10 mg/kg, po by LC-MS/MS analysis; assay type: ADME, organism-based; settings: in vivo; procedure, shortened: as §2
[14] = Stability in human liver microsomes assessed as parent compound remaining at 0.5 uM after 30 mins by LC-MS/MS analysis; assay type: ADME, microsome; settings: read-out: Stability
Procedure, shortened: (§5)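 Single time-point stability assay: 0.5 µM compound, 0.5 mg/ml human or mouse liver microsomes in 0.1 M potassium phosphate pH 7.4, with NADPH-regenerating system, 30 min at 37 °C with shaking. Reaction quenched with acetonitrile/0.1% formic acid and centrifuged; supernatant analysed by LC-MS/MS. Reported as percent remaining; duplicates.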

U2OS = assay: Inhibition of AKT phosphorylation in human U2OS cells
[15] = Inhibition of PI3K in serum-stimulated human U2OS cells assessed as decrease in AKT1 phosphorylation at S473 by C-ELISA; assay type: cell-based
Procedure, shortened: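 U2OS osteosarcoma cells grown in 0.1% FBS, then serum-stimulated; endogenous phospho-Akt1 (Ser473) quantified by cell ELISA with chemiluminescent substrate. EC50 from sigmoid dose-response fit; two independent experiments in duplicate.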

[16] = Stability in mouse liver microsomes assessed as parent compound remaining at 0.5 uM after 30 mins by LC-MS/MS analysis; assay type: ADME, microsome; settings: read-out: Stability; procedure, shortened: as §5
[17] = Oral bioavailability in BALB-C mouse at 10 mg/kg by LC-MS/MS analysis; assay type: ADME, organism-based; settings: in vivo; procedure, shortened: as §2
[18] = target: PI3-kinase p110-alpha/p85-alpha (Homo sapiens, UniProt P42336); assay: Inhibition of full-length human P110alpha (1 to 1068 residues)/N-terminal GST-fused p85alpha (1 to 724 residues) expressed in baculovirus expression system by ADP Hunter assay; settings: read-out: Ki(app)
CYP3A4 = CYP3A4 (Homo sapiens, UniProt P08684); assay: Inhibition of CYP3A4 (unknown origin) at 10 uM relative to control; assay type: ADME; procedure, shortened: as §4
CYP3A4, sequence (P08684 whole entry): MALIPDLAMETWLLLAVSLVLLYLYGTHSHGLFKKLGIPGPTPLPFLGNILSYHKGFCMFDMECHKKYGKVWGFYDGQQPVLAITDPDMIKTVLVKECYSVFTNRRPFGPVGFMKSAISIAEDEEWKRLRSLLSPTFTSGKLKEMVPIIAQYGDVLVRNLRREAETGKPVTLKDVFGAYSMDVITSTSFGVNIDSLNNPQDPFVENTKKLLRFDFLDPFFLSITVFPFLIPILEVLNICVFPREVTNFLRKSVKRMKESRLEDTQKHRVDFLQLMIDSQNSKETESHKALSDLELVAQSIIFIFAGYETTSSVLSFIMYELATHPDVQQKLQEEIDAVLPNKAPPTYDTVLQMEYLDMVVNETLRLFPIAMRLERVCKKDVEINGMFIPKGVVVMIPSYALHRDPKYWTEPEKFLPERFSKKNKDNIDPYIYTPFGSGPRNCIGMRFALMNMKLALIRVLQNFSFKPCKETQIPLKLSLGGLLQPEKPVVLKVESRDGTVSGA

[19] = Kinetic solubility of the compound in phosphate buffered saline at pH 7.4 at 1 to 2 mg measured after 24 hrs by HPLC analysis; assay type: physicochemical; settings: read-out: Kinetic_solubility
Procedure, shortened: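 Solid compound (1–2 mg) in 1 mL PBS, pH 7.4, inverted in test tubes for 24 h. Samples centrifuged, supernatant analysed by HPLC with diode-array detection, with peak area compared to a standard of known concentration. LC-MS/MS used when UV signal was too low or the chromophore poor. Reported in µM.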

[20] = target: PI3-kinase p110-delta/p85-alpha (Homo sapiens, UniProt O00329); assay: Inhibition of recombinant human full-length N-terminal His6-tagged p110delta/human full-length p85alpha expressed in baculovirus infected Sf21 insect cells using PIP2 as substrate by HTRF assay; settings: read-out: Ki(app)
[21] = AUC (infinity) in BALB-C mouse at 5 mg/kg, iv by LC-MS/MS analysis; assay type: ADME, organism-based; set-up: dose 5 mg/kg, time infinity, route intravenous; settings: in vivo; procedure, shortened: as §1
CYP2D6 = CYP2D6 (Homo sapiens, UniProt P10635); assay: Inhibition of CYP2D6 (unknown origin) at 10 uM relative to control; assay type: ADME; procedure, shortened: as §4
CYP2D6, sequence (P10635 whole entry): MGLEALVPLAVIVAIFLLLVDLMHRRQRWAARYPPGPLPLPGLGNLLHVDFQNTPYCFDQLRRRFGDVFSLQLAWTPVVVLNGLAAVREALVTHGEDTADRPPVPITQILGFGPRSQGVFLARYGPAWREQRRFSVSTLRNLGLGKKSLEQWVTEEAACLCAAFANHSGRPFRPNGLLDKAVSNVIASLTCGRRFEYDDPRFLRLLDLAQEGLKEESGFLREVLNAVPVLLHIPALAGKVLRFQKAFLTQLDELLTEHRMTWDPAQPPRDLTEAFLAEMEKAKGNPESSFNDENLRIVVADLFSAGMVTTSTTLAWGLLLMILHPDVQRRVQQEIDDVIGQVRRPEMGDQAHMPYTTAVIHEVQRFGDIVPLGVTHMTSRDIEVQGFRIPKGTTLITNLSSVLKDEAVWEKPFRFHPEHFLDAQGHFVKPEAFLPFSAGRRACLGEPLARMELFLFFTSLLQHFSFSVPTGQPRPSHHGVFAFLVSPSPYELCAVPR

[22] = AUC (infinity) in BALB-C mouse at 8 mg/kg, iv by LC-MS/MS analysis; assay type: ADME, organism-based; set-up: dose 8 mg/kg, time infinity, route intravenous; settings: in vivo; procedure, shortened: as §1
[23] = AUC (infinity) in BALB-C mouse at 8 mg/kg, po by LC-MS/MS analysis; assay type: ADME, organism-based; set-up: dose 8 mg/kg, route oral, time infinity; settings: in vivo; procedure, shortened: as §1
[24] = Oral bioavailability in BALB-C mouse at 8 mg/kg by LC-MS/MS analysis; assay type: ADME, organism-based; settings: in vivo; procedure, shortened: as §2
[25] = Clearance in BALB-C mouse at 8 mg/kg, iv by LC-MS/MS analysis; assay type: ADME, organism-based; settings: in vivo; procedure, shortened: as §3
[26] = Half-life in BALB-C mouse at 8 mg/kg, po by LC-MS/MS analysis; assay type: ADME, organism-based; settings: in vivo; procedure, shortened: as §1
Mus musculus [27] = assay: Clearance in BALB-C mouse at 8 mg/kg, iv by LC-MS/MS analysis relative to hepatic blood flow; assay type: ADME, organism-based; settings: in vivo
[28] = Half-life in BALB-C mouse at 8 mg/kg, iv by LC-MS/MS analysis; assay type: ADME, organism-based; settings: in vivo; procedure, shortened: as §1
[29] = Volume of distribution in BALB-C mouse at 8 mg/kg, iv by LC-MS/MS analysis; assay type: ADME, organism-based; settings: in vivo; procedure, shortened: as §2
[30] = Cmax in BALB-C mouse at 8 mg/kg, po by LC-MS/MS analysis; assay type: ADME, organism-based; set-up: dose 8 mg/kg, route oral; settings: in vivo; procedure, shortened: as §1
[31] = Tmax in BALB-C mouse at 8 mg/kg, po by LC-MS/MS analysis; assay type: ADME, organism-based; settings: in vivo; procedure, shortened: as §2

half-life [1]: 3.22 h
Ki [2]: 16.7 nM
AUC(0-inf) [3]: 6980 ng·h/mL
Time (Mus musculus [4]): > 12 h
clearance [5]: 12.5 mL/min/kg
Vd [6]: 1.24 L/kg
Cmax [7]: 1370 ng/mL
Ki (PI3K p110 beta/p85 alpha): 71.9 nM
inhibition at 10 µM (CYP2C19): < 25%
inhibition at 10 µM (CYP2C9): < 25%
Papp at 5 h [8]: 1.51 ×10⁻⁶ cm/s
CL (Mus musculus [9]): < 50%
inhibition at 10 µM (CYP1A2): < 25%
IC50 [10]: 5410 nM
half-life [12]: 0.61 h
Tmax [13]: 0.5 h
remaining at 0.5 h, 0.5 µM [14]: 100%
EC50 (U2OS): 0.01753 µg/mL (≈ 0.0345 µM)
EC50 [15]: 34.5 nM
remaining at 0.5 h, 0.5 µM [16]: 100%
bioavailability [17]: 43.1%
Ki [18]: 2.1 nM
inhibition at 10 µM (CYP3A4): < 25%
solubility kinetic at 24 h [19]: 100 µM (≈ 50.8 µg/mL)
Ki [20]: 8.4 nM
AUC(0-inf) [21]: 8100 ng·h/mL
inhibition at 10 µM (CYP2D6): < 25%
Structure (SMILES): CS(=O)(=O)N1CCN(Cc2cc3c(N4CCOCC4)nc(-c4cnc(N)nc4)c(Cl)n3n2)CC1
IC50 [11]: > 30000 nM

AUC(0-inf) [22]: 14200 ng·h/mL
AUC(0-inf) [23]: 12600 ng·h/mL
bioavailability [24]: 88.6%
inhibition at 10 µM (CYP2C19): < 25%
clearance [25]: 9.33 mL/min/kg
inhibition at 10 µM (CYP2C9): < 25%
half-life [26]: 8.38 h
Papp at 5 h [8]: 0.26 ×10⁻⁶ cm/s
CL (Mus musculus [27]): < 50%
inhibition at 10 µM (CYP1A2): < 25%
IC50 [10]: 4880 nM
remaining at 0.5 h, 0.5 µM [14]: 100%
remaining at 0.5 h, 0.5 µM [16]: 100%
half-life [28]: 1.36 h
inhibition at 10 µM (CYP3A4): < 25%
Vd [29]: 0.8 L/kg
Cmax [30]: 1130 ng/mL
Tmax [31]: 1 h
solubility kinetic at 24 h [19]: 50 µM (≈ 23.7 µg/mL)
inhibition at 10 µM (CYP2D6): < 25%
Structure (SMILES): CS(=O)(=O)N1CCN(Cc2cn3cc(-c4cnc(N)nc4)nc(N4CCOCC4)c3n2)CC1
